Results from publication PMC11951139 (Journal of Agricultural and Food Chemistry, 2025).
“Also recorded” adds a separate entry of the source.

Legend:
DmATG8a^K48A = assay: MST binding to the DmATG8a K48A mutant; set-up: species or system Drosophila melanogaster; conditions: 25 °C
Summary of the method: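 K48A point mutant of DmATG8a made by site-directed mutagenesis in pET-32a. Expressed and purified as for wild type: E. coli BL21(DE3), His-tag affinity, TEV cleavage, desalting. Binding of the test indole assessed by microscale thermophoresis with fluorescently labelled protein.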

DmATG8a = DmATG8a (Drosophila melanogaster, UniProt Q9W2S2); assay: Microscale thermophoresis; format: binding; conditions: for Kd: Kd value (binding affinity with DmATG8a), MST, fluorescently labeled DmATG8a
Summary of the method: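 Wild-type DmATG8a expressed from pET-32a in E. coli BL21(DE3), induced with 1 mM IPTG at 20 °C for 16 h. Purified by His-tag affinity, TEV tag removal and size exclusion in 20 mM Tris-HCl, 300 mM NaCl, pH 7.5. Protein labelled with RED-NHS dye. Test compounds and tryptophan run as 16-point dilutions from 0.06 to 2000 μM, 5 min in the dark, then MST on a Monolith NT.115.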

[1] = test system: D. melanogaster adult flies; assay: Insecticidal activity, combined gastric poisoning and contact method; format: in vivo, Drosophila melanogaster; conditions: for insecticidal activity: 500 μg/mL, adult flies, mortality after 24 h
Summary of the method: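 Adult fruit flies, about twenty 2-day-old per dish. Apple slices soaked 1 min in test solution, then placed in the Petri dish, combining ingestion and contact exposure. Triplicate per treatment, with water as negative and avermectin as positive control. Held at 24 ± 1 °C, 75 ± 5% RH, 16 h light:8 h dark. Mortality scored at 24 h by gently touching insects with a brush.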

DmATG8a, sequence (Q9W2S2 1-121): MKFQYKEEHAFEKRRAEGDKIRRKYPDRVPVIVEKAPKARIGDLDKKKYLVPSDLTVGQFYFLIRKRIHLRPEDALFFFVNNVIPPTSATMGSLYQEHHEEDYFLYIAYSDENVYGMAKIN

SMILES	binding to DmATG8a^K48A (DmATG8a^K48A)	fold lower Kd than tryptophan (DmATG8a; Kd of 6-fluoroindole versus Kd of tryptophan)	Kd (DmATG8a) [µM]	insecticidal activity [1] [%]	LC50 ([1]; Drosophila melanogaster, 24 h) [µg/mL]	mortality at 15 µg/mL ([1]; Drosophila melanogaster, 24 h) [%]
Fc1ccc2cc[nH]c2c1 [6-fluoroindole]	no affinity; also recorded: no binding	approximately 19 fold	3.54	100	169	
CC[C@H](C)[C@H]1O[C@]2(C=C[C@@H]1C)C[C@@H]1C[C@@H](C/C=C(\C)[C@@H](O[C@H]3C[C@H](OC)[C@@H](O[C@H]4C[C@H](OC)[C@@H](O)[C@H](C)O4)[C@H](C)O3)[C@@H](C)/C=C/C=C3\CO[C@@H]4[C@H](O)C(C)=C[C@@H](C(=O)O1)[C@]34O)O2 [avermectin]				100	30.5	33
N[C@@H](Cc1c[nH]c2ccccc12)C(=O)O [tryptophan, reference compound]			67			
